ChEMBL document CHEMBL1153830, “Treatment of a clinically relevant plant-pathogenic fungus with an agricultural azole causes cross-resistance to medical azoles and potentiates caspofungin efficacy” (2007)
Values after ≈ are worked out from the molar mass of the structure shown. Active and inactive are the calls of the source. The calls are words filed in the database; no cut-off is given here.

How the values were obtained:
[1] = test system: Colletotrichum graminicola; assay: Fungicidal activity against tebuconazole-nonadapted wild type Colletotrichum graminicola CgM2 assessed as inhibition of radial growth rate at 23 degC in darkness; format: functional; details: for EC50: Colletotrichum graminicola, CgM2, read-out: ED50 (the source's name)
In short: (§1)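 Radial growth on solid complete medium, 23°C, darkness. Colony diameters were read at 3 and 6 days after inoculation and compared with drug-free control plates. Azoles and picoxystrobin were dissolved in 12% (wt/vol) Cremophor EL and tested at 0–2.5 μg/ml. Caspofungin, amphotericin B and nystatin were dissolved in water and tested from 0.00025 μg/ml; caspofungin plates used sucrose (10 mg/ml) in place of glucose.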

[2] = test system: Colletotrichum graminicola; assay: Fungicidal activity against tebuconazole-adapted wild type Colletotrichum graminicola CgM2 assessed as inhibition of radial growth rate at 23 degC in darkness; format: functional; details: for EC50: Colletotrichum graminicola, CgM2, read-out: ED50 (the source's name); in short: as §1
[3] = test system: Colletotrichum graminicola; assay: Fungicidal activity against compound-nonadapted wild type Colletotrichum graminicola CgM2 assessed as inhibition of radial growth rate at 30 ppm at 23 degC in darkness after 7 days; format: functional, organism-based
In short: (§2)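 Isolate CgM2: 1 × 10^6 conidia grown in 50 ml liquid complete medium (CM), 7 days in darkness at 23°C. Adapted lines were passed through tebuconazole at 1, 5 and 20 μg/ml, then kept on CM plates containing 5 and 8 μg/ml (4 weeks each) and finally 30 μg/ml. Radial growth on CM plates was compared with that of the nonadapted strain.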

[4] = test system: Colletotrichum graminicola; assay: Fungicidal activity against compound-adapted wild type Colletotrichum graminicola CgM2 assessed as inhibition of radial growth rate at 30 ppm at 23 degC in darkness after 7 days; format: functional, organism-based; in short: as §2
[5] = test system: Colletotrichum graminicola; assay: Ratio of ED50 for tebuconazole-adapted wild type Colletotrichum graminicola CgM2 to ED50 for tebuconazole-nonadapted wild type Colletotrichum graminicola CgM2; format: functional
In short: (§3)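 Values came from logit transformation and linear regression, with confidence intervals at α = 0.05. Ratios compare tebuconazole-adapted with nonadapted CgM2.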

[6] = test system: Colletotrichum graminicola; assay: Ratio of ED90 for tebuconazole-adapted wild type Colletotrichum graminicola CgM2 to ED90 for tebuconazole-nonadapted wild type Colletotrichum graminicola CgM2; format: functional; in short: as §3
[7] = test system: Colletotrichum graminicola; assay: Fungicidal activity against tebuconazole-nonadapted wild type Colletotrichum graminicola CgM2 infected in excised human skin assessed as inhibition of invasive colonized hyphal growth at epidermis at ED50 after 4 days by Uvitex-2B staining-based fluorescence microscopy; format: functional, organism-based
In short: (§4)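 Excised human skin from reduction mammoplasty, all pieces from one donor, cut to 20 mm discs. Each disc got 15–20 prick wounds and 100 μl of 10^6 conidia/ml. Discs sat in a Franz diffusion cell at 32°C over isotonic NaCl for up to 4 days. Drug was applied at ED50, ED90 or 2× ED90, three pieces per condition. Biopsies were cryosectioned and Uvitex 2B-stained; hyphal area per section was measured by fluorescence.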

[8] = test system: Colletotrichum graminicola; assay: Fungicidal activity against tebuconazole-adapted wild type Colletotrichum graminicola CgM2 infected in excised human skin assessed as inhibition of invasive colonized hyphal growth at hypodermis at ED90 after 4 days by Uvitex-2B staining-based fluorescence microscopy; format: functional, organism-based; in short: as §4
[9] = test system: Colletotrichum graminicola; assay: Fungicidal activity against tebuconazole-nonadapted wild type Colletotrichum graminicola CgM2 infected in excised human skin assessed as inhibition of invasive colonized hyphal growth at dermis at twofold ED90 after 4 days by Uvitex-2B staining-based fluorescence microscopy; format: functional, organism-based; in short: as §4
[10] = test system: Colletotrichum graminicola; assay: Fungicidal activity against tebuconazole-adapted wild type Colletotrichum graminicola CgM2 infected in excised human skin assessed as inhibition of invasive colonized hyphal growth at epidermis at twofold ED90 after 4 days by Uvitex-2B staining-based fluorescence microscopy; format: functional, organism-based; in short: as §4
[11] = test system: Colletotrichum graminicola; assay: Fungicidal activity against tebuconazole-nonadapted wild type Colletotrichum graminicola CgM2 infected in excised human skin assessed as inhibition of invasive colonized hyphal growth at epidermis at ED90 after 4 days by Uvitex-2B staining-based fluorescence microscopy; format: functional, organism-based; in short: as §4
[12] = test system: Colletotrichum graminicola; assay: Fungicidal activity against tebuconazole-adapted wild type Colletotrichum graminicola CgM2 infected in excised human skin assessed as inhibition of invasive colonized hyphal growth at epidermis at ED90 after 4 days by Uvitex-2B staining-based fluorescence microscopy; format: functional, organism-based; in short: as §4
[13] = test system: Colletotrichum graminicola; assay: Fungicidal activity against tebuconazole-adapted wild type Colletotrichum graminicola CgM2 infected in excised human skin assessed as inhibition of invasive colonized hyphal growth at dermis at ED90 after 4 days by Uvitex-2B staining-based fluorescence microscopy; format: functional, organism-based; in short: as §4
[14] = test system: Colletotrichum graminicola; assay: Fungicidal activity against tebuconazole-nonadapted wild type Colletotrichum graminicola CgM2 infected in excised human skin assessed as inhibition of invasive colonized hyphal growth at dermis at ED90 after 4 days by Uvitex-2B staining-based fluorescence microscopy; format: functional, organism-based; in short: as §4
[15] = test system: Colletotrichum graminicola; assay: Fungicidal activity against tebuconazole-nonadapted wild type Colletotrichum graminicola CgM2 infected in excised human skin assessed as inhibition of invasive colonized hyphal growth at hypodermis at ED90 after 4 days by Uvitex-2B staining-based fluorescence microscopy; format: functional, organism-based; in short: as §4
[16] = test system: Colletotrichum graminicola; assay: Fungicidal activity against tebuconazole-nonadapted wild type Colletotrichum graminicola CgM2 infected in excised human skin assessed as inhibition of invasive colonized hyphal growth at epidermis at twofold ED90 after 4 days by Uvitex-2B staining-based fluorescence microscopy; format: functional, organism-based; in short: as §4
[17] = test system: Colletotrichum graminicola; assay: Fungicidal activity against tebuconazole-adapted wild type Colletotrichum graminicola CgM2 infected in excised human skin assessed as inhibition of invasive colonized hyphal growth at hypodermis at ED50 after 4 days by Uvitex-2B staining-based fluorescence microscopy; format: functional, organism-based; in short: as §4
[18] = test system: Colletotrichum graminicola; assay: Fungicidal activity against tebuconazole-adapted wild type Colletotrichum graminicola CgM2 infected in excised human skin assessed as inhibition of invasive colonized hyphal growth at epidermis at ED50 after 4 days by Uvitex-2B staining-based fluorescence microscopy; format: functional, organism-based; in short: as §4
[19] = test system: Colletotrichum graminicola; assay: Fungicidal activity against tebuconazole-nonadapted wild type Colletotrichum graminicola CgM2 infected in excised human skin assessed as inhibition of invasive colonized hyphal growth at hypodermis at ED50 after 4 days by Uvitex-2B staining-based fluorescence microscopy; format: functional, organism-based; in short: as §4
[20] = test system: Colletotrichum graminicola; assay: Fungicidal activity against tebuconazole-nonadapted wild type Colletotrichum graminicola CgM2 infected in excised human skin assessed as inhibition of invasive colonized hyphal growth at dermis at ED50 after 4 days by Uvitex-2B staining-based fluorescence microscopy; format: functional, organism-based; in short: as §4
[21] = test system: Colletotrichum graminicola; assay: Fungicidal activity against tebuconazole-adapted wild type Colletotrichum graminicola CgM2 infected in excised human skin assessed as inhibition of invasive colonized hyphal growth at hypodermis at twofold ED90 after 4 days by Uvitex-2B staining-based fluorescence microscopy; format: functional, organism-based; in short: as §4
[22] = test system: Colletotrichum graminicola; assay: Fungicidal activity against tebuconazole-nonadapted wild type Colletotrichum graminicola CgM2 infected in excised human skin assessed as inhibition of invasive colonized hyphal growth at hypodermis at twofold ED90 after 4 days by Uvitex-2B staining-based fluorescence microscopy; format: functional, organism-based; in short: as §4
[23] = test system: Colletotrichum graminicola; assay: Fungicidal activity against tebuconazole-adapted wild type Colletotrichum graminicola CgM2 infected in excised human skin assessed as inhibition of invasive colonized hyphal growth at dermis at ED50 after 4 days by Uvitex-2B staining-based fluorescence microscopy; format: functional, organism-based; in short: as §4
[24] = test system: Colletotrichum graminicola; assay: Fungicidal activity against tebuconazole-adapted wild type Colletotrichum graminicola CgM2 infected in excised human skin assessed as inhibition of invasive colonized hyphal growth at dermis at twofold ED90 after 4 days by Uvitex-2B staining-based fluorescence microscopy; format: functional, organism-based; in short: as §4

Q: Which results are given for Cc1cccc(N(C)C(=S)Oc2ccc3ccccc3c2)c1 [TOLNAFTATE]?
A: ED90 [1]: 104.107 µg/mL (≈ 339 µM); EC50 [1]: 0.582 µg/mL (≈ 1.89 µM); ED90 [2]: 98.71 µg/mL (≈ 321 µM); EC50 [2]: 0.537 µg/mL (≈ 1.75 µM)

Q: CCC(C)n1ncn(-c2ccc(N3CCN(c4ccc(OCC5COC(Cn6cncn6)(c6ccc(Cl)cc6Cl)O5)cc4)CC3)cc2)c1=O (stereo unspecified) [ITRACONAZOLE] was tested. Which ED90 [1] did it give?
A: 1.351 µg/mL (≈ 1.91 µM)

Q: What about the EC50 [1] of the same molecule?
A: 0.007 µg/mL (≈ 0.00992 µM)

Q: What about the ED90 [2] of the same molecule?
A: 8.848 µg/mL (≈ 12.5 µM)

Q: What about the EC50 [2] of the same molecule?
A: 0.014 µg/mL (≈ 0.0198 µM)

Q: Which results are given for CC(C)(C)C(O)(CCc1ccc(Cl)cc1)Cn1cncn1 (stereo unspecified) [TEBUCONAZOLE]?
A: Activity [3]: Active; Activity [4]: inactive; fold change (FC) [5]: 7; ED90 [1]: 0.504 µg/mL (≈ 1.64 µM); EC50 [1]: 0.059 µg/mL (≈ 0.192 µM); fold change (FC) [6]: 27; ED90 [2]: 13.534 µg/mL (≈ 44 µM); EC50 [2]: 0.423 µg/mL (≈ 1.37 µM)

Q: With NYSTATIN as the molecule, how does the ED50 [1] read?
A: 0.03 µg/mL

Q: And the ED90 [1]?
A: 2.41 µg/mL

Q: And the ED50 [2]?
A: 0.023 µg/mL

Q: What about the ED90 [2] of the same molecule?
A: 0.896 µg/mL

Q: With c1ccc(-c2ccc(C(c3ccccc3)n3ccnc3)cc2)cc1 (stereo unspecified) [BIFONAZOLE] as the molecule, how does the Activity [7] read?
A: Active

Q: And the Activity [8]?
A: inactive

Q: And the Activity [9]?
A: Active

Q: What about the Activity [10] of the same molecule?
A: inactive

Q: And the Activity [11]?
A: Active

Q: And the Activity [12]?
A: inactive

Q: And the Activity [13]?
A: inactive

Q: What about the Activity [14] of the same molecule?
A: Active

Q: What about the Activity [15] of the same molecule?
A: Active

Q: What about the Activity [16] of the same molecule?
A: Active

Q: And the Activity [17]?
A: inactive

Q: And the Activity [18]?
A: inactive

Q: What about the ED90 [1] of the same molecule?
A: 1.958 µg/mL (≈ 6.31 µM)

Q: And the EC50 [1]?
A: 0.148 µg/mL (≈ 0.477 µM)

Q: What about the Activity [19] of the same molecule?
A: Active

Q: What about the ED90 [2] of the same molecule?
A: 4.892 µg/mL (≈ 15.8 µM)

Q: What about the EC50 [2] of the same molecule?
A: 0.33 µg/mL (≈ 1.06 µM)

Q: And the Activity [20]?
A: Active

Q: And the Activity [21]?
A: inactive

Q: And the Activity [22]?
A: Active

Q: And the Activity [23]?
A: inactive

Q: And the Activity [24]?
A: inactive

Q: Which results are given for CCCN(CCOc1c(Cl)cc(Cl)cc1Cl)C(=O)n1ccnc1 [PROCHLORAZ]?
A: fold change (FC) [5]: 2.75; ED90 [1]: 0.087 µg/mL (≈ 0.231 µM); EC50 [1]: 0.004 µg/mL (≈ 0.0106 µM); fold change (FC) [6]: 8; ED90 [2]: 0.72 µg/mL (≈ 1.91 µM); EC50 [2]: 0.011 µg/mL (≈ 0.0292 µM)

Q: What does the source list for Clc1ccccc1C(c1ccccc1)(c1ccccc1)n1ccnc1 [CLOTRIMAZOLE]?
A: ED90 [1]: 2.44 µg/mL (≈ 7.08 µM); EC50 [1]: 0.128 µg/mL (≈ 0.371 µM); ED90 [2]: 6.485 µg/mL (≈ 18.8 µM); EC50 [2]: 0.145 µg/mL (≈ 0.42 µM)

Q: What does the source list for CC(=O)N1CCN(c2ccc(OCC3COC(Cn4ccnc4)(c4ccc(Cl)cc4Cl)O3)cc2)CC1 (stereo unspecified) [KETOCONAZOLE]?
A: ED90 [1]: 1.492 µg/mL (≈ 2.81 µM); EC50 [1]: 0.115 µg/mL (≈ 0.216 µM); ED90 [2]: 12.419 µg/mL (≈ 23.4 µM); EC50 [2]: 0.552 µg/mL (≈ 1.04 µM)
